Test results as given in ChEMBL document CHEMBL1649111, “Restoration of susceptibility of intracellular methicillin-resistant Staphylococcus aureus to beta-lactams: comparison of strains, cells, and antibiotics” (Antimicrob Agents Chemother, 2008).
In brackets after ≈: the same amount, converted by molar mass.

Assays:
[1] = test system: Staphylococcus aureus; experiment: Antimicrobial activity against intracellular hospital acquired methicillin-resistant Staphylococcus aureus ATCC 33591 activated infected in human THP-1 cells assessed as decrease in bacterial growth after 24 hrs at pH 7.4; format: functional, organism-based; details: ATCC 33591, THP-1, 24 h
Method in brief: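 THP-1 cells activated by 24-h culture with phorbol myristate acetate 2 mg/liter, then infected like unactivated THP-1. Cloxacillin dose range in mg/liter for 24 h. CFU per mg cell protein relative to the original inoculum, n = 3. Emin and Emax extrapolated from a Hill fit (slope 1), with EC50 as total drug; static concentration by graphical interpolation.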

[2] = test system: Staphylococcus aureus; experiment: Antimicrobial activity against intracellular hospital acquired methicillin-resistant Staphylococcus aureus ATCC 33591 infected in human keratinocytes assessed as decrease in bacterial count from original inoculum at high compound concentration after 24 hrs at pH 7.4; format: functional
Method in brief: (§1)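 Primary human skin keratinocytes or Calu-3 bronchial epithelial cells, given an inoculum of 5 × 10⁷ to 1 × 10⁸ bacteria/ml and 2 h for internalization. Post-phagocytosis load 1.5 × 10⁶ to 3.0 × 10⁶ CFU per mg cell protein. Cloxacillin dose range in mg/liter for 24 h, n = 3. Hill-derived Emin, Emax and EC50; static concentration interpolated.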

[3] = test system: Staphylococcus aureus; experiment: Antimicrobial activity against intracellular hospital acquired methicillin-resistant Staphylococcus aureus ATCC 33591 infected in human Calu3 cells assessed as increase in bacterial count from original inoculum at low compound concentration after 24 hrs at pH 7.4; format: functional, Calu-3; method in brief: as §1
[4] = test system: Staphylococcus aureus; experiment: Antimicrobial activity against intracellular beta-lactamase negative methicillin-susceptible Staphylococcus aureus ATCC 25923 infected in human Calu3 cells assessed as decrease in bacterial count from original inoculum at high compound concentration after 24 hrs at pH 7.4; format: functional, Calu-3; method in brief: as §1
[5] = test system: Staphylococcus aureus; experiment: Antimicrobial activity against intracellular hospital acquired methicillin-resistant Staphylococcus aureus ATCC 33591 infected in human Calu3 cells assessed as decrease in bacterial count from original inoculum at high compound concentration after 24 hrs at pH 7.4; format: functional, Calu-3; method in brief: as §1
[6] = Chemical stability of the compound assessed as compound remaining after 24 hrs in PBS buffer by HPLC analysis at pH 7.4; format: physicochemical; details: read-out: Activity
Method in brief: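 Drug at 50 mg/liter initial concentration incubated 24 h at 37°C in buffered medium at pH 7.4 or 5.5. Remaining drug measured by HPLC signal disappearance; mobile phase 25 mM phosphate buffer pH 6.7 with acetonitrile (75:25).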

[7] = test system: Staphylococcus aureus; experiment: Antimicrobial activity against hospital acquired methicillin-resistant Staphylococcus aureus ATCC 33591 infected in human THP-1 cells assessed as increase in bacterial count from original inoculum at low compound concentration after 24 hrs at pH 7.4; format: functional
[8] = test system: Staphylococcus aureus; experiment: Antimicrobial activity against hospital acquired methicillin-resistant Staphylococcus aureus ATCC 33591 infected in human THP-1 cells assessed as decrease in bacterial growth after 24 hrs at pH 7.4; format: functional, organism-based; details: ATCC 33591, THP-1, 24 h
[9] = test system: Staphylococcus aureus; experiment: Antimicrobial activity against beta-lactamase negative methicillin-susceptible Staphylococcus aureus ATCC 25923 by broth microdilution method at pH 7.4; format: functional
[10] = test system: Staphylococcus aureus; experiment: Antimicrobial activity against hospital acquired methicillin-resistant Staphylococcus aureus ATCC 33591 by broth microdilution method at pH 7.4; format: functional
Method in brief: (§2)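 Minimal inhibitory concentration by broth microdilution at pH 7.4, read in mg/liter. The MRSA genotype was confirmed by mecA PCR, and the SCCmec subgroup was assigned by multiplex PCR.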

[11] = test system: Staphylococcus aureus; experiment: Antimicrobial activity against Panton-valentine leukocidin positive community acquired methicillin-resistant Staphylococcus aureus N4090440 obtained from wound infection of patient by broth microdilution method at pH 7.4; format: functional; method in brief: as §2
[12] = test system: Staphylococcus aureus; experiment: Antimicrobial activity against constitutive beta-lactamase negative methicillin-resistant Staphylococcus aureus COL NRS100 by broth microdilution method at pH 5.5; format: functional
[13] = test system: Staphylococcus aureus; experiment: Antimicrobial activity against hospital acquired methicillin-resistant Staphylococcus aureus N4120210 obtained from urinary tract infection patient by broth microdilution method at pH 5.5; format: functional; details: N4120210, Urine
[14] = test system: Staphylococcus aureus; experiment: Antimicrobial activity against Panton-valentine leukocidin positive community acquired methicillin-resistant Staphylococcus aureus N4090440 obtained from wound infection of patient by broth microdilution method at pH 5.5; format: functional
[15] = test system: Staphylococcus aureus; experiment: (§3) Antimicrobial activity against hospital acquired methicillin-resistant Staphylococcus aureus N4120032 obtained from wound infection of patient infected in human THP-1 cells assessed as increase in bacterial count from original inoculum at low compound concentration after 24 hrs at pH 5.5; format: functional
Method in brief: (§4)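 Bacteria phagocytosed by unactivated human THP-1 macrophages, then incubated 24 h with extracellular antibiotic at about 0.01× to 100× the pH 5.5 broth MIC. CFU per mg cell protein counted against the original inoculum, n = 3. A Hill-equation fit (slope factor 1) gave Emin and Emax, extrapolated to infinitely low and high concentration, and EC50. Static concentration was graphically interpolated.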

[16] = test system: Staphylococcus aureus; experiment: Antimicrobial activity against hospital acquired methicillin-resistant Staphylococcus aureus HMC546 infected in human THP-1 cells assessed as increase in bacterial count from original inoculum at low compound concentration after 24 hrs at pH 5.5; format: functional; method in brief: as §4
[17] = test system: Staphylococcus aureus; experiment: as §3, with “Panton-valentine leukocidin positive community” for “hospital”, “N4090440” for “N4120032”; format: functional; method in brief: as §4
[18] = test system: Staphylococcus aureus; experiment: Antimicrobial activity against Panton-valentine leukocidin positive community acquired methicillin-resistant Staphylococcus aureus N4042228 infected in human THP-1 cells assessed as increase in bacterial count from original inoculum at low compound concentration after 24 hrs at pH 5.5; format: functional; method in brief: as §4
[19] = test system: Staphylococcus aureus; experiment: Antimicrobial activity against hospital acquired methicillin-resistant Staphylococcus aureus ATCC 33591 infected in human THP-1 cells assessed as decrease in bacterial count from original inoculum at high compound concentration after 24 hrs at pH 5.5; format: functional; method in brief: as §4
[20] = test system: Staphylococcus aureus; experiment: Antimicrobial activity against hospital acquired methicillin-resistant and vancomycin-intermediate Staphylococcus aureus NRS126 obtained from bloodstream infection of patient infected in human THP-1 cells assessed as decrease in bacterial count from original inoculum at high compound concentration after 24 hrs at pH 5.5; format: functional; method in brief: as §4
[21] = test system: Staphylococcus aureus; experiment: Antimicrobial activity against constitutive beta-lactamase negative methicillin-resistant Staphylococcus aureus COL NRS100 infected in human THP-1 cells assessed as decrease in bacterial growth after 24 hrs at pH 5.5; format: functional, organism-based; details: COL NRS100, THP-1, 24 h; method in brief: as §4
[22] = test system: Staphylococcus aureus; experiment: Antimicrobial activity against Panton-valentine leukocidin positive community acquired methicillin-resistant Staphylococcus aureus N4042228 infected in human THP-1 cells assessed as decrease in bacterial growth after 24 hrs at pH 5.5; format: functional, organism-based; details: N4042228, THP-1, 24 h; method in brief: as §4
[23] = test system: Staphylococcus aureus; experiment: Bacteriostatic activity against beta-lactamase negative methicillin-susceptible Staphylococcus aureus ATCC 25923 infected in human THP-1 cells assessed as decrease in bacterial growth after 24 hrs at pH 5.5; format: functional
Method in brief: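 MSSA ATCC 25923 phagocytized by unactivated THP-1 macrophages; extracellular antibiotic from about 0.01× to 100× the broth MIC at pH 5.5, with gentamicin 0.5 mg/liter to block extracellular growth. CFU per mg cell protein counted at 24 h vs. original inoculum (n = 3). A Hill equation (slope factor 1) gives Emin/Emax, extrapolated to infinitely low/high concentration. Static concentration is read by graphical interpolation.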

[24] = test system: Staphylococcus aureus; experiment: Antimicrobial activity against intracellular beta-lactamase negative methicillin-susceptible Staphylococcus aureus ATCC 25923 infected in activated human THP-1 cells assessed as decrease in bacterial count from original inoculum at high compound concentration after 24 hrs at pH 7.4; format: functional

Structure (SMILES): Cc1onc(-c2ccccc2Cl)c1C(=O)N[C@@H]1C(=O)N2[C@@H]1SC(C)(C)[C@@H]2C(=O)O [CLOXACILLIN]
- EC50 [1]: 0.32 µg/mL (≈ 0.734 µM)
- log10cfu [2]: 0.6
- log10cfu [3]: 2.39
- log10cfu [4]: 0.99
- log10cfu [5]: 0.93
- remaining at 24 h [6]: 97.8%
- log10cfu [7]: 2.27
- EC50 [8]: 0.26 µg/mL (≈ 0.596 µM)
- MIC [9]: 0.125 µg/mL (≈ 0.287 µM)
- MIC [10]: 16 µg/mL (≈ 36.7 µM)
- MIC [11]: 0.5 µg/mL (≈ 1.15 µM)
- MIC [12]: 0.25 µg/mL (≈ 0.574 µM)
- MIC [13]: 0.06 µg/mL (≈ 0.138 µM)
- MIC [14]: 0.03 µg/mL (≈ 0.0688 µM)
- log10cfu [15]: 2.63
- log10cfu [16]: 2.06
- log10cfu [17]: 2.51
- log10cfu [18]: 2.68
- log10cfu [19]: 0.55
- log10cfu [20]: 0.69
- EC50 [21]: 2.74 ×MIC
- EC50 [22]: 10.8 ×MIC
- Activity [23]: 11 ×MIC
- log10cfu [24]: 0.9
